G6PDH counter – L. mesenteroides G6PDH inhibitors, counter-screen for G6PDH-coupled screening assays, biochemical, Leuconostoc mesenteroides enzyme; glucose-6-phosphate dehydrogenase [Leuconostoc mesenteroides]; Purified L. mesenteroides G6PDH, diaphorase/resazurin coupled fluorescence, 45 min; inhibition, % at 5 µM; 200,000 compounds, 0.12% hits; AID 1020, 2008; in the data active means inhibition above about 50%
Diaph act CS – compounds boosting diaphorase resazurin reduction – biochemical, uHTS, resorufin fluorescence, counter-screen for diaphorase-coupled primary assays, primary screen. Diaphorase/resazurin coupled assay, 16 min; hits give high values; 1 = vehicle wells, 0 = NADH-free wells. activation factor at 20 µM. 190,000 compounds, 0.005% hits;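 active means diaphorase activity raised at least twofold by the compound at 20 µM; inactive means activation factor below 2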
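Material: Purified diaphorase enzyme from Clostridium kluyveri | Buffer or medium: 50 mM HEPES pH 7.4 with 4.542 mM MgCl2, 0.005% Tween 20 | Times: 16 min enzyme reaction, ambient temperature | Signal: Red resorufin fluorescence at 544/590 nm excitation/emission | Measure: Increased resorufin signal from activators or reducing compounds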
HKDC1 inhibitor – HKDC1 hexokinase inhibitors, primary screen, biochemical, fluorescence, uHTS; Q2TB90; recombinant HKDC1, G6PDH/diaphorase resazurin coupled fluorescence; inhibition, % at 20 µM; 340,000 compounds, 0.16% hits;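 active means inhibition above about 35% when tested at 20 µM, limit read from the data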
Target sequence (Q2TB90 whole entry, looked up): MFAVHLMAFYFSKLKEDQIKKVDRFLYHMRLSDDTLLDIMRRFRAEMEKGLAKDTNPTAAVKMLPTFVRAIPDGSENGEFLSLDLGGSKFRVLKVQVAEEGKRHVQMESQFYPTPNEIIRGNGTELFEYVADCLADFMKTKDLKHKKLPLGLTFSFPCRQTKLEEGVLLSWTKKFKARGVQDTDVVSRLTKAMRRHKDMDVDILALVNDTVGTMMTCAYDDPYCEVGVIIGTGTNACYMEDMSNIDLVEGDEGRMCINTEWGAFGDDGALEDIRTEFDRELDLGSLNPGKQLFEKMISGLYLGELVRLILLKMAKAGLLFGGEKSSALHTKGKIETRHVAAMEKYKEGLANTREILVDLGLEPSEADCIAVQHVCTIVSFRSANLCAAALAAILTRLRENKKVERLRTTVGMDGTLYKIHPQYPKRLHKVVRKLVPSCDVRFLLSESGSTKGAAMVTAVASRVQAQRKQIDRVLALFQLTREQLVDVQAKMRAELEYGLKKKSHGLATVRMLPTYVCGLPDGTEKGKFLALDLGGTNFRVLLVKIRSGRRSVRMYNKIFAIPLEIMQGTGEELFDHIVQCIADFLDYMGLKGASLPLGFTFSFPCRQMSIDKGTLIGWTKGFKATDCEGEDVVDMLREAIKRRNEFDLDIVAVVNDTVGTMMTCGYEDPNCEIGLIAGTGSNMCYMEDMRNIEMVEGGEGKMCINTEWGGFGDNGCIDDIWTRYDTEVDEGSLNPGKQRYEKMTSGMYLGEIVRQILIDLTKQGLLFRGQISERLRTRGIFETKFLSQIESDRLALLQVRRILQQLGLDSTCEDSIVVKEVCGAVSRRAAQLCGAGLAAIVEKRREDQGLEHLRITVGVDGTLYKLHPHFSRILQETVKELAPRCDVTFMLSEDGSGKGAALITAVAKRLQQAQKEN
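test system = in-house recombinant HK5 (HKDC1) enzyme | amount = HKDC1 at 5 µg/mL | control set = DMSO-enzyme wells negative, buffer-substituted wells positive | compound = one dose of 20 µM, 1% DMSO | schedule = reaction time 90 min, room temperature, protected from light | technique = resorufin fluorescence at 613 nm | reagent = glucose with 1 mM ATP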
Diaph inh CS – diaphorase inhibitors and chemical oxidizers, primary screen, counter-screen for diaphorase-coupled primary assays, biochemical, uHTS, resorufin fluorescence | diaphorase resazurin-to-resorufin fluorescence, NADH, 16 min; bacterial (C. kluyveri) enzyme, not human | 190,000 compounds, 0.69% hits | AID 1217, 2008 | inhibition, % at 20 µM;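 active means primary screen inhibition at 20 µM above a set limit, cut at about 50% in these data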
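Test system: bacterial diaphorase enzyme (C. kluyveri); Quantity: 0.14 U/mL diaphorase, enzyme working solution; Times: reaction incubation of 16 min at room temperature; Measured by: fluorescence of resorufin formed from resazurin, Ex 544/Em 590 nm; Benchmarks: positive control minus NADH, DMSO neutral control.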
PfGluPho inh – PfG6PD enzyme inhibitors, primary screen, biochemical, fluorescence intensity, uHTS. AID 504690, 2011. PfGluPho enzyme, NADPH resazurin-diaphorase fluorescence. inhibition, % at 20 µM. 350,000 compounds, 0.78% hits;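 active means inhibition reaching at least a set limit at 20 µM in the primary screen, cut at about 59% in these data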
PfGluPho conf – PfG6PD inhibitors, hit retest, confirmation, biochemical, fluorescence intensity, single concentration. shares compounds with PfGluPho inh. recombinant PfGluPho, NADPH-diaphorase-resazurin fluorescence. inhibition, % at 20 µM. 2,400 compounds, 34% hits. AID 504753, 2011;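 active means inhibition of at least 50% at 20 µM in any single replicate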
Diaph ctr 10uM – diaphorase inhibitors and chemical oxidizers, confirmation, counter-screen for P. falciparum G6PD inhibitor project, biochemical, fluorescence intensity, 10 µM NADPH; shares compounds with PfGluPho inh; diaphorase-coupled resazurin reduction, NADPH 10 uM; inhibition, % at 20 µM; 820 compounds, 39% hits; AID 504862, 2011;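 active means average inhibition reaching 50% or more with the compound at 20 µM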;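 further: resorufin red fluorescence formed as diaphorase reduces resazurin using NADPH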
Diaphorase 30uM – diaphorase inhibitors and chemical oxidizers, confirmation, counter-screen for P. falciparum G6PD inhibitor project, biochemical, fluorescence intensity, 30 µM NADPH. shares compounds with PfGluPho inh. Diaphorase/resazurin coupled assay, resorufin fluorescence. inhibition, % at 20 µM. 820 compounds, 29% hits;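 active means inhibition averaging 50% or more, tested at 20 µM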
Hits are given with their value; 0 = inactive; - = not tested or not shown; ! = not active in a repeat. The list is not random: actives were taken first. Their share in the collection is about 1.3%.

SMILES | G6PDH counter | Diaph act CS | HKDC1 inhibitor | Diaph inh CS | PfGluPho inh | PfGluPho conf | others
O=C(Nc1nnc(S(=O)(=O)N2CCCCC2)s1)c1cccc(Br)c1 | - | - | 0 | - | 99.7 | 60.7 | Diaph ctr 10uM=69.4;Diaphorase 30uM=0
c1cncc(CNc2ccc3c(c2)OCO3)c1 | 0 | 0 | 0 | 0 | 68 | 58 | Diaph ctr 10uM=0;Diaphorase 30uM=0
O=C(NC1CCCCC1)C(c1ccncc1)N(C(=O)c1csnn1)c1cccc(F)c1 (stereo not drawn) | - | - | 0 | - | 0 | -
COC(=O)CCCC1=CC2=CC(=O)C(C)(OC(=O)c3cccs3)C(=O)C2=CN1C1CCCC1 (stereo not drawn) | - | - | 0 | - | 0 | -
Cc1ccc(/C=C/C(=O)c2ccc(C)cc2)cc1 | 0 | 0 | 0 | 0 | 0 | -
O=c1c2cn[nH]c2[nH]c(=S)n1-c1ccccc1 | 0 | 0 | 0 | 61 | 59 | 0
COc1ccc2nc(N=Nc3ccc(N(C)C)cc3)sc2c1 | 0 | 0 | 0 | 0 | 0 | -
CCOc1ccccc1NS(=O)(=O)c1c(C)noc1C | 0 | 0 | 0 | 0 | 63 | 54 | Diaph ctr 10uM=0;Diaphorase 30uM=0
CCCCC[n+]1cccc2c3ccccc3ccc21 | 0 | 0 | 0 | 0 | 0 | -
CCCCCCn1c(=O)n2n(c1=O)[C@@H]1CN(S(=O)(=O)c3ccc(C)cc3)C[C@]1(O)[C@@H](OC(=O)NCc1ccccc1)C2 | - | - | - | - | 66.8 | 0
CC1=C(C(=O)N(C)C)CC(CC(=O)NCc2cccc3ccccc23)C(=O)N1CCCN1CCCC1=O (stereo not drawn) | - | - | - | - | 0 | -
Cc1cc(C)n2nc(-c3ccc(Br)cc3)cc2n1 | - | - | 0 | - | 0 | -
O=C(Nc1ccc(Cl)cc1)c1ccc(-n2cccn2)c([N+](=O)[O-])c1 | 0 | 0 | 0 | 0 | 70 | 0
CCn1c(SCC(=O)Nc2ccc(F)cc2)nnc1-c1cnccn1 | - | - | 0 | - | 87 | 0
Cc1cccc(S(=O)(=O)Nc2ccc(C)c3c2OC(C)(C)C3)c1 | 0 | 0 | 0 | 0 | 107 | 0
O=C1S/C(=C\c2ccc(O)c([N+](=O)[O-])c2)C(=O)N1c1ccccc1Cl | 0 | 0 | 0 | 0 | 0 | -
O=C1c2cccc3cccc(c23)C(=O)N1CCCc1n[nH]c(=S)n1-c1ccccc1 | 0 | 0 | 0 | 0 | 0 | -
CCOc1ccccc1C(=O)Nc1ccc(S(=O)(=O)Nc2nccc(C)n2)cc1 | - | - | 0 | - | 73 | 0
Cc1cc(C=C2C(=O)c3ccccc3C2=O)c(C)n1-c1ccc(C(=O)O)cc1 | 0 | 0 | 0 | 0 | 100 | 73 | Diaph ctr 10uM=54;Diaphorase 30uM=61
Cc1ccc2nc(N/N=C/c3ccco3)cc(C)c2c1 | 0 | 0 | 0 | 0 | 64 | 0
Cc1ccc(CS(=O)Cc2ccc(C(=O)NCCc3ccccc3)o2)cc1 (stereo not drawn) | - | - | 0 | - | 0 | -
CCN(CC)CCCN1C=C2C(=O)C(C)(OC(=O)CCC(=O)OC)C(=O)C(Br)=C2C=C1c1ccc(OC)cc1 (stereo not drawn) | - | - | 0 | - | 0 | -
C=CCn1c(SCC(=O)Nc2ccc(F)cc2)nnc1-c1cnccn1 | - | - | 0 | - | 64 | 0
COCCNC(=S)Nc1ccc(N2CCCCC2)cc1 | 0 | 0 | 0 | 0 | 64 | 0
CN(Cc1ccccc1)C(=O)COC(=O)CCC(=O)c1ccc(F)cc1 | - | - | 0 | - | 0 | -
COc1ccc(-c2cc3nc(C)cc(C)n3n2)cc1 | 0 | 0 | 0 | 0 | 61 | 0
Cc1cc(CNC(=O)COC(=O)Cn2[nH]c(=O)c3ccccc3c2=O)cc(C)c1O | - | - | 0 | - | 0 | -
Cc1cc(NC(=O)c2ccc(-c3ccccc3[N+](=O)[O-])o2)no1 | - | - | 0 | - | 0 | -
C[C@@H]1CN([C@@H](C)CO)C(=O)CCCn2nncc2CO[C@H]1CN(C)S(=O)(=O)c1cccs1 | - | - | - | - | 0 | -
Cc1ccc(-c2cc(-c3ccccc3)c(C#N)c(N)n2)o1 | 0 | 0 | 0 | 0 | 83 | 0

Screening results as filed in PubChem.
